Source: PubChem (several laboratories)
The list is not random: actives were taken first. Their share in the collection is about 6.3%.
MT1-MMP txn act: activates MT1-MMP transcription. HT1080 MT1-MMP promoter luciferase reporter, luminescence, overnight; stronger effect = higher value. activation factor at 10 µM. actives 0.16% (n = 86,000);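 active means activation factor of at least 2 for MT1-MMP transcription at 10 µM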
M1 antag: blocks the rat M1 muscarinic receptor response to acetylcholine; P08482; CHO-M1 cells, Fluo-4 calcium, ACh EC80 antagonist mode; stronger effect = lower value; B-score at 10 µM; actives 3.4% (n = 64,000); AID 628;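 active means calcium fluorescence response, raw or row-and-column corrected B-score, differing from the plate sample mean either way at a set confidence level, mostly lower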
Target sequence (P08482 whole entry, looked up): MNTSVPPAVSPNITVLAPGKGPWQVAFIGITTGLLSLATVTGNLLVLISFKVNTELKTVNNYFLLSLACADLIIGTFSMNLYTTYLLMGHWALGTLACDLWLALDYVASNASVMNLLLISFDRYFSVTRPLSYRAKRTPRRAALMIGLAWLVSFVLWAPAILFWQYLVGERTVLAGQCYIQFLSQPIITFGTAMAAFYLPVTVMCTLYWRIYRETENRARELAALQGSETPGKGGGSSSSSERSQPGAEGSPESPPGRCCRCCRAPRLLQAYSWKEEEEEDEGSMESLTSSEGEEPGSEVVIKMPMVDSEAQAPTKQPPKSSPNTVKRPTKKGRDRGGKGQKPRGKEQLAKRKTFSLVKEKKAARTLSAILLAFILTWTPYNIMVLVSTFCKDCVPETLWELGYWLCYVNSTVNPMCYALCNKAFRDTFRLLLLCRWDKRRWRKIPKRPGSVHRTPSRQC
SF1 activator: activates the human nuclear receptor SF-1; CHO-K1 Gal4-SF-1 LBD luciferase reporter; % increase over DMSO SF-1-specific signal; activation, % at 10 µM; actives 1.9% (n = 65,000); AID 522;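 active means activation above the mean activation of all tested compounds plus 3 SD, cut at about 50% in these data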
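Compound – one dose, 10 µM compound, 1% DMSO · Test system – transient Gal4-SF-1 LBD reporter, CHO-K1 · Input – 4,000 cells in each well · Read-out basis – percent activation relative to DMSO median and mock-transfected background · Replicates – single measurement per compound · Technique – steady-glow luciferase luminescence, read after 15 min reagent incubation · Timing – 20 h compound treatment, 37 °C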
M1 agonist: activates the M1 muscarinic receptor | CHO-M1 cells, Fluo-4 calcium fluorescence, agonist mode; stronger effect = higher value | B-score at 10 µM | actives 3% (n = 64,000) | AID 626;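 active means fluorescence rise, raw or as B-score row- and column-corrected plate score, outside the 99.7% band of its plate's samples, either direction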
RORA act: activators of human nuclear receptor RORA. P35398. actives 1.5% (n = 65,000). AID 560. CHO-K1 Gal4-RORA LBD luciferase reporter, luminescence; percent increase over mock-subtracted basal signal. activation, % at 10 µM;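 active means activation above the mean of all tested compounds plus 3 SD, cut at about 49% in these data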;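 further: 0% = DMSO-treated RORA cells and 100% = added signal equal to DMSO minus mock-transfected cells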
Numbers without * were called inactive; nt = no result shown.

SMILES | MT1-MMP txn act | M1 antag | SF1 activator | M1 agonist | RORA act
CCCCOc1ccc(C(O)(CC)CCN2CCOCC2)cc1 (configuration not stated) | 1.3 | nt | nt | nt | nt
Cc1ccc2nc(SCCC(=O)O)cc(C)c2c1 | 1.1 | nt | nt | nt | nt
OC(COc1ccc2ccccc2c1Cl)CN1CCOCC1 (configuration not stated) | 1.7 | 0.00844 | 54.5* | 0.27 | 48.6
N#CC(c1ccc(Cl)cc1)c1ccc(Cl)nn1 (configuration not stated) | 1.1 | nt | nt | nt | nt
Nc1nonc1-c1noc(CCCN2C(=O)c3ccccc3C2=O)n1 | 1.6 | 0.778 | 49.5* | -0.0834 | 39.8
COc1ccc(Nc2ncc3c(n2)CC(c2ccccc2)CC3=O)cc1 (configuration not stated) | 1.2 | -0.205 | -25.7 | -1.24 | 5.1
Cc1ccc2nc(Nc3ncc4c(n3)CCCC4=O)nc(C)c2c1 | 1.2 | -2.74* | -7.0 | 0.354 | 14.4
O=C(CSc1nc2ccccc2[nH]1)NCCN1CCCCC1 | 1.1 | 0.2 | -2.7 | -0.577 | -11.3
COc1ccc(C2C=C(c3ccc(Br)cc3)Nc3nc(N4C(=O)CCC4=O)nn32)cc1 (configuration not stated) | 1 | 0.254 | -17.1 | 21.5* | -1.5
Cc1cc(C)c2nc(NC3=NCN(CCN4CCOCC4)CN3)nc(C)c2c1 | 0.9 | 0.585 | -10.4 | -1.16 | -6.4
COc1cccc(CNc2ccc3c(c2)ncn3C(C)C)c1OC | 1.6 | -0.0093 | 54.8* | -2.39 | 27.1
CC(=O)N1[C@H](C)C=C[C@]1(Cc1ccccc1)C(=O)NCc1ccc(C)o1 | 1 | nt | nt | nt | nt
O=C(O)c1c2c(nc3ccc(S(=O)(=O)N4CCC(C(=O)NC5CCCC5)CC4)cc13)CCCCC2 | 1.1 | 0.0331 | -4.3 | -2.29* | -5.0
CCC(C)(C)n1nnnc1CN(Cc1cccs1)Cc1cc2cc(OC)ccc2[nH]c1=O | 1 | -1.02 | 10.4 | 3.68* | 14.5
COc1ccccc1S(=O)(=O)Cc1ccc(C(=O)N2CCCC2)o1 | 1.1 | 0.208 | 4.1 | -0.986 | 12.6
CCCC(=O)Nc1ccc(-c2nc3cc(C)ccc3o2)cc1 | nt | -1.23 | -25.9 | -0.0578 | -28.6
COc1ccc2sc(NC(C)=O)nc2c1 | 1.4 | 0.424 | 49.5* | 0.406 | 56.3*
CN(C)S(=O)(=O)c1ccc2nc(NC(=O)c3cccnc3)sc2c1 | 1.1 | -0.00612 | 62.1* | -0.186 | 32.9
COc1ccccc1OCc1csc(NC(=O)c2ccco2)n1 | 1.7 | -0.000684 | 66.7* | 0.824 | 21.2
COc1ccc2c(c1)N(C)C(=O)CC(c1ccccc1)=N2 | 1 | -0.267 | 3.1 | 0.956 | 2.3
O=C1CC(Cc2ccccc2)C(=O)N1CCc1ccc2c(c1)OCO2 (configuration not stated) | 1.1 | -0.271 | 18.3 | 0.0201 | -23.6
Cc1nc(SCC(=O)N2CCN(c3ccccc3)CC2)c2c(=O)n(C)c(=O)n(C)c2n1 | 1.1 | 0.502 | -3.7 | -0.0898 | -16.1
COC(=O)c1cccc(NC(=O)c2ccc(S(=O)(=O)N3CCN(C)CC3)cc2)c1 | 1.2 | -0.435 | 1.1 | 0.556 | -16.3
CCOC(=O)c1cnn(-c2sc(C(=O)OCC)c(C)c2C(=O)OCC)c1N | 1.5 | -0.287 | 8.4 | -3.41* | 16.6
O=C(CN1C(=O)NC2(CCc3ccccc32)C1=O)c1ccc2c(c1)OCCO2 (configuration not stated) | 1.3 | 1.93 | 8.1 | -0.344 | -19.6
SMILES | MT1-MMP txn act | M1 antag | SF1 activator | M1 agonist | RORA act
CCOC(=O)C1=C(C)N(CCCC(=O)O)C(=O)NC1c1ccc2c(c1)OCO2 (configuration not stated) | 1.1 | nt | nt | nt | nt
Cn1c(-c2ccc(Br)o2)nc2ccccc21 | 1.1 | 0.165 | 75.8* | 1.66 | 72.6*
CCn1c(N)c(C(=O)NC2CCCCC2)sc1=S | 1 | 0.0201 | -6.9 | -0.194 | 11.3
COC(=O)[C@@]1(Cc2ccc(OC)cc2)[C@H]2c3cc(C(=O)N(C)C)n(Cc4ccc(OC)c(OC)c4)c3C[C@H]2CN1C(=O)c1ccccc1 | 1.2 | nt | nt | nt | nt
COc1ccccc1C1N(c2ccc(F)cc2)C(=O)C2CCCN21 (configuration not stated) | 1 | 0.145 | -0.2 | -0.579 | -0.1
CCOC(=O)C(NCc1ccc2c(c1)OCO2)(NC(=O)c1ccccc1)C(F)(F)F (configuration not stated) | 1.1 | nt | nt | nt | nt
CCCCN1C(=O)/C(=C2\SC(N3CCCCC3)=NC2=O)c2ccccc21 | 1.5 | 0.973 | 35.8 | 0.229 | 59.7*
COc1cc(SC)ccc1C(=O)Nc1ccc(S(=O)(=O)N2CCCC2)cc1 | 1.1 | 0.719 | 8.5 | 0.0568 | -5.5
